Experimental data: ChEMBL document CHEMBL1138529, “Efficacy, pharmacokinetics, and metabolism of tetrahydroquinoline inhibitors of Plasmodium falciparum protein farnesyltransferase” (Antimicrob Agents Chemother, 2007)
Activity calls are given as the source filed them.

Tests used:
[1] = Permeability from apical to basolateral side in human Caco-2 cells; assay type: ADME, cell-based; conditions: read-out: permeability
[2] = AUC in BALB/c mouse at 50 mg/kg, po; assay type: ADME, organism-based; parameters: dose 50 mg/kg, route oral; conditions: plasma
Outline: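 Three female BALB/c mice (lines for mice, 8–10 weeks) or three female Sprague-Dawley rats (10–12 weeks) per group; 50 mg/kg oral gavage in 3% EtOH-7% Tween 80-90% normal saline. Plasma sampled at set times (tail bleed in mice, saphenous vein in rats), extracted with acetonitrile plus internal standard, quantified by LC/MS; AUC as mean of three animals.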

[3] = Metabolic stability in rat liver microsomes; assay type: ADME, Microsome
Outline: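 Pooled female liver microsomes at 0.5 mg/ml in 0.1 M potassium phosphate pH 7.4, 3 mM MgCl2, 1 mM EDTA, with NADPH regenerating system (1 mM NADP+, 5 mM glucose-6-phosphate, 1 U/ml G6PDH). Preincubated 10 min at 37°C, then compound added to 1 μM final. Time points quenched with 3 volumes acetonitrile plus internal standard; parent quantified by LC/MS; half-life reported.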

[4] = Cmax in Sprague-Dawley rat at 50 mg/kg, po; assay type: ADME, organism-based; parameters: dose 50 mg/kg, route oral; conditions: in vivo
Outline: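 50 mg/kg by oral gavage in 3% EtOH-7% Tween 80-90% normal saline to groups of three females (BALB/c mice, 8–10 weeks, tail bleed; Sprague-Dawley rats, 10–12 weeks, saphenous vein). Plasma extracted with acetonitrile/internal standard, LC/MS; means of three animals. Oral elimination half-life depends on absorption rate as well as elimination.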

[5] = Inhibition of Plasmodium falciparum protein farnesyltransferase by SPA method
[6] = Oral bioavailability in Sprague-Dawley rat; assay type: ADME, organism-based; conditions: in vivo
Outline: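 Female Sprague-Dawley rats, 10-12 weeks, three per group. Oral gavage at 50 mg/kg and jugular-catheter i.v. dose at 2 mg/kg, both in 3% EtOH-7% Tween 80-90% saline. Plasma taken over time, acetonitrile extraction with internal standard, LC/MS. Bioavailability computed as oral AUC/i.v. AUC.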

Rattus norvegicus [7] = test: Toxicity in Plasmodium berghei NK65 infected Sprague-Dawley rat assessed as effect on glucose levels at 50 mg/kg, perorally administered every 12 hrs for 3 days; assay type: organism-based; parameters: dose 50 mg/kg, route oral; conditions: in vivo, po, in the assay text read “every 8 hrs” for “every 12 hrs”
Outline: (§1)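 Female Sprague-Dawley rats, 10-12 weeks, n = 3 per schedule. Dosed 50 mg/kg by oral gavage every 8 h or every 12 h for 72 h. At the end of dosing, blood was sent to a clinical laboratory for complete blood counts, white cell differentials, electrolytes, glucose, renal function, liver enzymes and cholesterol.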

Rattus norvegicus [8] = test: Toxicity in Plasmodium berghei NK65 infected Sprague-Dawley rat assessed as effect on renal function at 50 mg/kg, perorally administered every 12 hrs for 3 days; assay type: organism-based; parameters: dose 50 mg/kg, route oral; conditions: in vivo, po, in the assay text read “every 8 hrs” for “every 12 hrs”; outline: as §1
Rattus norvegicus [9] = test: Toxicity in Plasmodium berghei NK65 infected Sprague-Dawley rat assessed as effect on white blood cell differentials at 50 mg/kg, perorally administered every 8 hrs for 3 days; assay type: organism-based; parameters: dose 50 mg/kg, route oral; conditions: in vivo, po; outline: as §1
Rattus norvegicus [10] = test: Toxicity in Plasmodium berghei NK65 infected Sprague-Dawley rat assessed as effect on glucose levels at 50 mg/kg, perorally administered every 8 hrs for 3 days; assay type: organism-based; parameters: dose 50 mg/kg, route oral; conditions: in vivo, po; outline: as §1
Rattus norvegicus [11] = test: Toxicity in Plasmodium berghei NK65 infected Sprague-Dawley rat assessed as effect on cholesterol levels at 50 mg/kg, perorally administered every 8 hrs for 3 days; assay type: organism-based; parameters: dose 50 mg/kg, route oral; conditions: in vivo, po; outline: as §1
Salmonella typhimurium [12] = test: Genotoxicity in Salmonella enterica serovar Typhimurium TA98 assessed as increase in number of revertants in presence of rat liver S9 fraction by Ames test; assay type: toxicity, organism-based; conditions: salmonella enterica subsp. enterica serovar typhimurium
Outline: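 Liquid-culture Ames assay run by a contractor: S. Typhimurium TA98 and TA100 exposed for 96 h in histidine-free medium, with and without rat liver S9, at 5, 10, 50 and 100 μM (plus higher concentrations); growth read spectrophotometrically by pH-indicator colour change. Parallel bacterial cytotoxicity assay at same concentrations.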

[13] = molecular target: Adenosine receptor A1 (Homo sapiens) (UniProt P30542); test: Inhibition of adenosine A1 receptor at 10 uM
Outline: (§2)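 Radioligand displacement screen by a contractor across 50 receptors, ion channels and transporters, test compound at 10 μM; decrease in specific ligand binding expressed as percentage, with >50% decrease taken as significant.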

[14] = molecular target: Adenosine receptor A3 (Homo sapiens) (UniProt P0DMS8); test: Inhibition of adenosine A3 receptor at 10 uM; outline: as §2
[15] = molecular target: D(2) dopamine receptor (Homo sapiens) (UniProt P14416); test: Inhibition of dopamine D2S receptor at 10 uM
Outline: (§3)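 Radioligand displacement at a contract lab across a panel of 50 receptors, ion channels and transporters, single test concentration 10 μM; loss of specific ligand binding reported as percent, with >50% decrease counted as significant.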

[16] = Inhibition of […] GABA-gated chloride channel at 10 uM
Outline: (§4)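 Radioligand displacement screen at a 10 μM test concentration, run by a contract lab across a panel of 50 receptors, pharmacologically active ion channels and transporters. The read-out is the decrease in specific radiolabeled ligand binding, expressed as a percentage. A decrease above 50% was considered significant.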

[17] = molecular target: 5-hydroxytryptamine receptor 1A (Homo sapiens) (UniProt P08908); test: Inhibition of 5HT1A receptor at 10 uM; outline: as §2
[18] = molecular target: 5-hydroxytryptamine receptor 3A (Homo sapiens) (UniProt P46098); test: Inhibition of 5HT3 receptor at 10 uM; outline: as §2
[19] = molecular target: B2 bradykinin receptor (Homo sapiens) (UniProt P30411); test: Inhibition of bradykinin B2 receptor at 10 uM; outline: as §3
[20] = molecular target: Cholecystokinin receptor type A (Homo sapiens) (UniProt P32238); test: Inhibition of CCK1 receptor at 10 uM; outline: as §2
[21] = molecular target: Endothelin-1 receptor (Homo sapiens) (UniProt P25101); test: Inhibition of ETA receptor at 10 uM; outline: as §2
[22] = molecular target: Neurotensin receptor type 1 (Homo sapiens) (UniProt P30989); test: Inhibition of NTS1 receptor at 10 uM; outline: as §2
[23] = molecular target: Delta-type opioid receptor (Homo sapiens) (UniProt P41143); test: Inhibition of delta opioid receptor at 10 uM; outline: as §3
[24] = molecular target: Mu-type opioid receptor (Homo sapiens) (UniProt P35372); test: Inhibition of mu opioid receptor at 10 uM; outline: as §3
[25] = molecular target: Nociceptin receptor (Homo sapiens) (UniProt P41146); test: Inhibition of ORL1 receptor at 10 uM; outline: as §2
Salmonella typhimurium [26] = test: Toxicity against Salmonella enterica serovar Typhimurium TA100; assay type: organism-based, Salmonella enterica subsp. enterica serovar Typhimurium; conditions: in vivo
Outline: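 Ames fluctuation test in S. Typhimurium TA98 (frameshift) and TA100 (base substitution), with and without rat liver S9. Tested at 5, 10, 50 and 100 μM plus higher concentrations, 48 wells each, in histidine-free liquid medium for 96 h. Growth read spectrophotometrically by pH-indicator color change. Bacterial cytotoxicity assayed in parallel at the same concentrations.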

[27] = Inhibition of SKCa channel at 10 uM; outline: as §4
[28] = molecular target: Sodium-dependent noradrenaline transporter (Homo sapiens) (UniProt P23975); test: Inhibition of NET at 10 uM; outline: as §2
Plasmodium berghei = test: Antiplasmodial activity as reduced parasitaemia against Plasmodium berghei NK65 infected Sprague-Dawley rat at 50 mg/kg every 8 hrs peroral dose for 3 days

Sequence of Adenosine receptor A1 (Homo sapiens) (P30542 whole entry): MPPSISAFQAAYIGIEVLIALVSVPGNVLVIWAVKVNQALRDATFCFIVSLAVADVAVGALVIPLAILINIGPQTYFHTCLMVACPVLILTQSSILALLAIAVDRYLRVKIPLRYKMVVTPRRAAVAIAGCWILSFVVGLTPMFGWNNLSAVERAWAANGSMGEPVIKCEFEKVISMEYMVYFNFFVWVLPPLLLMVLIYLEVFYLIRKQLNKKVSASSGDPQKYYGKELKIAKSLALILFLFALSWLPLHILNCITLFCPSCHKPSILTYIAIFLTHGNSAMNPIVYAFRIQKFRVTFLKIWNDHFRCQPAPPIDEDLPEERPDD
Sequence of Mu-type opioid receptor (Homo sapiens) (P35372 whole entry): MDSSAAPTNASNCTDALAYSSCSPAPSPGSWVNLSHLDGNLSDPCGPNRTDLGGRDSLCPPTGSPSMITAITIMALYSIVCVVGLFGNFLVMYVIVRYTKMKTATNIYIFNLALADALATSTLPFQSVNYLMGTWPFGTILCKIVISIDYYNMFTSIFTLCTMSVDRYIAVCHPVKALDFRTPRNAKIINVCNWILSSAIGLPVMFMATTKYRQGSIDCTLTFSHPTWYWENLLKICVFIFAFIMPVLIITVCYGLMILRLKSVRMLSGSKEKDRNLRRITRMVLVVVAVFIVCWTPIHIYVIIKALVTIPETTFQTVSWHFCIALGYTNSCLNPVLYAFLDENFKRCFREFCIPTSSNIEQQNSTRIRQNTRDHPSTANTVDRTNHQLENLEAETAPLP
Sequence of Sodium-dependent noradrenaline transporter (Homo sapiens) (P23975 whole entry): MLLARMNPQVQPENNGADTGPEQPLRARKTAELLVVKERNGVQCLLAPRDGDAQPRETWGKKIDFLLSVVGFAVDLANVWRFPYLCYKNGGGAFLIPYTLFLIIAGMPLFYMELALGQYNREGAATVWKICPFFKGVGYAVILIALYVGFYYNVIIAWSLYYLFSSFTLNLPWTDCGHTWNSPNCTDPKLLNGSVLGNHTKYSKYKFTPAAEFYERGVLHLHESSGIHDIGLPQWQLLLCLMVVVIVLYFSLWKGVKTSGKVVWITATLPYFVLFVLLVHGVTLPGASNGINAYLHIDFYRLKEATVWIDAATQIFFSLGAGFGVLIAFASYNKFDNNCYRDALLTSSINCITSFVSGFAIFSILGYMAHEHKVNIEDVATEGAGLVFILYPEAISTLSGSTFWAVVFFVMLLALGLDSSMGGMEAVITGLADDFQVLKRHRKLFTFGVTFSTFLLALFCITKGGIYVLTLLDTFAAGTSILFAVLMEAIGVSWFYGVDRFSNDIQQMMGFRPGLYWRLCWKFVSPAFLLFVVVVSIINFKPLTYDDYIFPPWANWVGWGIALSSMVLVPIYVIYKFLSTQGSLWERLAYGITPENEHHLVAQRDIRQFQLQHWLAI
Sequence of Neurotensin receptor type 1 (Homo sapiens) (P30989 whole entry): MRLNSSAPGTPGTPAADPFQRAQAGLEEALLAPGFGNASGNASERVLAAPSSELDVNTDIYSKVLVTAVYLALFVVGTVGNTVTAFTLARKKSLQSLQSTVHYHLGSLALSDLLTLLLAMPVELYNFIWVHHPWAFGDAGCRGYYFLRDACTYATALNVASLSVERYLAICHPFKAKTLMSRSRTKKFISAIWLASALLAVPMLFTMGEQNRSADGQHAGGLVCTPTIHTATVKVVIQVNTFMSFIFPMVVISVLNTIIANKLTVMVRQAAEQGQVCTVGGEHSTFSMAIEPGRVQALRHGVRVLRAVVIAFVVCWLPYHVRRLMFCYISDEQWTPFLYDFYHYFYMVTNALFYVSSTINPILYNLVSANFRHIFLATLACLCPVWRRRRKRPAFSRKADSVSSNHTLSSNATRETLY
Sequence of 5-hydroxytryptamine receptor 1A (Homo sapiens) (P08908 whole entry): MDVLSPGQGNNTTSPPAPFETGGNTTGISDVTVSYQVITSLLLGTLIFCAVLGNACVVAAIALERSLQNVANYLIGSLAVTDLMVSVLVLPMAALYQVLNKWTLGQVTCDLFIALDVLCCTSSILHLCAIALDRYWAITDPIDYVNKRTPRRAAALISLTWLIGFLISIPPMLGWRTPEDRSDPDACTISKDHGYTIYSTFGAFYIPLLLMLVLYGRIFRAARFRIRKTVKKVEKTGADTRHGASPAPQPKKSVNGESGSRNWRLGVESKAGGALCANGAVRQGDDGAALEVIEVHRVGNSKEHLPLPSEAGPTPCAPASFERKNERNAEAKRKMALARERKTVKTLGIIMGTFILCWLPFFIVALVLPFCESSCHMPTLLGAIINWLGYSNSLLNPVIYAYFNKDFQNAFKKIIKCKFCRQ
Sequence of Adenosine receptor A3 (Homo sapiens) (P0DMS8 whole entry): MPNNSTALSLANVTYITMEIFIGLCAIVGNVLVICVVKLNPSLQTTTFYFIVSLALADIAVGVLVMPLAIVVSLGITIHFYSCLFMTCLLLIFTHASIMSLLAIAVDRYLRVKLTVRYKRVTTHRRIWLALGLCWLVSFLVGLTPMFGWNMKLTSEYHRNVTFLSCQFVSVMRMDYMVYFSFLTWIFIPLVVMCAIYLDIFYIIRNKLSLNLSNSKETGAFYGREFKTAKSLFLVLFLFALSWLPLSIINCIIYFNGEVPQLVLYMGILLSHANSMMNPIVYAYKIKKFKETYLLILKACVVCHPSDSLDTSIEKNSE
Sequence of Cholecystokinin receptor type A (Homo sapiens) (P32238 whole entry): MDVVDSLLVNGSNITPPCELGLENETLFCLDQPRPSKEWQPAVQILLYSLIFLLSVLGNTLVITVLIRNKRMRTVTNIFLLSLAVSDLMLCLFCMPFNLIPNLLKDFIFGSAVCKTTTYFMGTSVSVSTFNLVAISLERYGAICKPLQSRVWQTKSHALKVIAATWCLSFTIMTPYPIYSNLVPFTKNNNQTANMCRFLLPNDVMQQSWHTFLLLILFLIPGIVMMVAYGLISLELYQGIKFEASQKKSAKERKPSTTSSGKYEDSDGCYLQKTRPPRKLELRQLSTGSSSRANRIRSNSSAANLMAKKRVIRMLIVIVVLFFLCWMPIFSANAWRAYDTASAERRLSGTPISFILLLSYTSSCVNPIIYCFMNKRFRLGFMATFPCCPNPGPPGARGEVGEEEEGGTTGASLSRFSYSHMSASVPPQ
Sequence of Delta-type opioid receptor (Homo sapiens) (P41143 whole entry): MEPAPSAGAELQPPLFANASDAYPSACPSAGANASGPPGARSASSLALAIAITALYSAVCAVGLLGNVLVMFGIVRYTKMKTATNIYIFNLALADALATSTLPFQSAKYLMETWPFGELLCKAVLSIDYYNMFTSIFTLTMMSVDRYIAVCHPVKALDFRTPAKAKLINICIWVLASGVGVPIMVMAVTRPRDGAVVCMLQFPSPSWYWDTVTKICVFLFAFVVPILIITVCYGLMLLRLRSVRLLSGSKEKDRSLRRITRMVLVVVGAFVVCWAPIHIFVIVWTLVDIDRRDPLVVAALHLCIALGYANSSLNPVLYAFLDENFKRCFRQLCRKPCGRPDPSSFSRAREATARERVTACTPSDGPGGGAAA
Sequence of Endothelin-1 receptor (Homo sapiens) (P25101 whole entry): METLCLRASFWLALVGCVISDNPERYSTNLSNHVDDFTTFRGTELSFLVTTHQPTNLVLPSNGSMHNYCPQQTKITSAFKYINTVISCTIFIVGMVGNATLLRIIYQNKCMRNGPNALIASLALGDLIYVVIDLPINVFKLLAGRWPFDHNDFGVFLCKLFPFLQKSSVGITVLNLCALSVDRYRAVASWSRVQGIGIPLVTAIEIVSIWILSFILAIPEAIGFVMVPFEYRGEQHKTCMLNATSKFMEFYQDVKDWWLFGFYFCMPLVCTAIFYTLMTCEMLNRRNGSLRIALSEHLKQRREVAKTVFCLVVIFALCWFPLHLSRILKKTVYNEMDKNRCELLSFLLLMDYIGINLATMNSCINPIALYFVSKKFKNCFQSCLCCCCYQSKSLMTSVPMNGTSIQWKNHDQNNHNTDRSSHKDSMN
Sequence of 5-hydroxytryptamine receptor 3A (Homo sapiens) (P46098 whole entry): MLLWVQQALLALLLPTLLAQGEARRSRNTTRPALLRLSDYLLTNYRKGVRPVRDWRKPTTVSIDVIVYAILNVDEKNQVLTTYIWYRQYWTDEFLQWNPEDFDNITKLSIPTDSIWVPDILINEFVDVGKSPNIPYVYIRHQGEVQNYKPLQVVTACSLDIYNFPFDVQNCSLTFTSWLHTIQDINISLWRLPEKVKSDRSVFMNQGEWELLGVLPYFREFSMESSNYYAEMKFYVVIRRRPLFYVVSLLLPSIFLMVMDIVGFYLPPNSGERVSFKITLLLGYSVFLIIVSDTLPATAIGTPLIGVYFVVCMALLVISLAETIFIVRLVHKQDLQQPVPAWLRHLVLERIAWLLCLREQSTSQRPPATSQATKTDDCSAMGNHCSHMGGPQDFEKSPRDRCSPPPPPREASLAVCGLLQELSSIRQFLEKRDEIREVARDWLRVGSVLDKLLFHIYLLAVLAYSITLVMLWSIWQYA
Sequence of D(2) dopamine receptor (Homo sapiens) (P14416 whole entry): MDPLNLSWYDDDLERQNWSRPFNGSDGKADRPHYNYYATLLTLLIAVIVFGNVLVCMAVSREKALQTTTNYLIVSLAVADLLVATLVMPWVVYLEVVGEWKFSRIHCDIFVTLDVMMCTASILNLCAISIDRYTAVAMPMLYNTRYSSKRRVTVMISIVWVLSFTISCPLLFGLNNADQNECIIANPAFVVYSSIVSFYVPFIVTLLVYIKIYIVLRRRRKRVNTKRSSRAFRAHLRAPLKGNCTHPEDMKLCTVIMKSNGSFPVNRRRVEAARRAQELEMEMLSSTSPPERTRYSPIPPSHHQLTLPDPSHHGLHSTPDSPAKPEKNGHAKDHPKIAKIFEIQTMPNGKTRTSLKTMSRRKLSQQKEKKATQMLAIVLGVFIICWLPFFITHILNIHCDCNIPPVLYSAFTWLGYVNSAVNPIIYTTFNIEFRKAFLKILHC

## COC(=O)N1CCC(CN(C2Cc3cc(C#N)ccc3N(Cc3cncn3C)C2)S(=O)(=O)c2ccccn2)CC1 (centres undefined)
[1]
  Papp A→B: 1.1 ×10⁻⁶ cm/s
[2]
  AUC: 3.68 µM·h
[3]
  half-life: 14 min
[4]
  Cmax: 4.5 µM
[5]
  IC50: 0.58 nM
[6]
  bioavailability: 82%
Rattus norvegicus [7]
  Activity: Non-toxic
Rattus norvegicus [8]
  Activity: Non-toxic
Rattus norvegicus [9]
  Activity: Non-toxic
Rattus norvegicus [10]
  Activity: Non-toxic
Rattus norvegicus [11]
  Activity: Non-toxic
Salmonella typhimurium [12]
  Activity: Non-toxic
[13]
  inhibition: inactive
[14]
  inhibition: inactive
[15]
  inhibition: inactive
[16]
  inhibition: inactive
[17]
  inhibition: inactive
[18]
  inhibition: inactive
[19]
  inhibition: inactive
[20]
  inhibition: inactive
[21]
  inhibition: inactive
[22]
  inhibition: inactive
[23]
  inhibition: inactive
[24]
  inhibition: inactive
[25]
  inhibition: inactive
Salmonella typhimurium [26]
  Activity: Non-toxic
[27]
  inhibition: inactive
[28]
  inhibition: inactive
Plasmodium berghei
  Activity: Active
